This is an account of results in ChEMBL document CHEMBL3600344, “Novel thiourea-based sirtuin inhibitory warheads” (Bioorg Med Chem Lett, 2015).

Each structure is given as a SMILES string. Peptide text beside a SMILES is read from it.

The nature of series [1]: Antioxidant activity assessed as inhibition of superoxide radical anion generation at 200 uM after 5 mins in presence of NBT and NADH relative to control. The format is physicochemical.
Series [2] addresses T1, NAD-dependent protein deacetylase sirtuin-1 (Homo sapiens, UniProt Q96EB6).
T1 sequence (Q96EB6 whole entry): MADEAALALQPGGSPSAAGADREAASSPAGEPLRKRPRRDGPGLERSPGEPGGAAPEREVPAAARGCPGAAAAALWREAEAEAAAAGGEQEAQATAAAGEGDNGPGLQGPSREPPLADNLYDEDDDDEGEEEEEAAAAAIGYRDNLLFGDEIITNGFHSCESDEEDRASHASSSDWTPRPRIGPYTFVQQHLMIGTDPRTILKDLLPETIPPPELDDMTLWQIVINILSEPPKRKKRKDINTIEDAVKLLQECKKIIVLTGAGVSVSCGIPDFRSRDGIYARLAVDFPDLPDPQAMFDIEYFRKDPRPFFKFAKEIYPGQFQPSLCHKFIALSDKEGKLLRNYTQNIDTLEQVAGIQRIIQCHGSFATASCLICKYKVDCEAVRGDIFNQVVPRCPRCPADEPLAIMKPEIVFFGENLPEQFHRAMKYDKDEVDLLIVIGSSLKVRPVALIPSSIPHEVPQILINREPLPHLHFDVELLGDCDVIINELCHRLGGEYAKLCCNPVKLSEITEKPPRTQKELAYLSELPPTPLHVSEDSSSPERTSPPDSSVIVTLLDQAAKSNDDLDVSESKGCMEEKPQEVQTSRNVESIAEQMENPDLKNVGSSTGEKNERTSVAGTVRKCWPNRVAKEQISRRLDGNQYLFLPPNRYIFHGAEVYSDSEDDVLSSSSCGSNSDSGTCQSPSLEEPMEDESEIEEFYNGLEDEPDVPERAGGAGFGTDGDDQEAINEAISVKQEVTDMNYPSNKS
In words: Inhibition of human His6 or GST-tagged SIRT1 using H2N-HK-(Nepsilon-acetyl-lysine)-LM-COOH as substrate after 10 mins by HPLC analysis.

For series [3], the target named is T2, NAD-dependent protein deacetylase sirtuin-2 (Homo sapiens, UniProt Q8IXJ6).
T2 sequence (Q8IXJ6 whole entry): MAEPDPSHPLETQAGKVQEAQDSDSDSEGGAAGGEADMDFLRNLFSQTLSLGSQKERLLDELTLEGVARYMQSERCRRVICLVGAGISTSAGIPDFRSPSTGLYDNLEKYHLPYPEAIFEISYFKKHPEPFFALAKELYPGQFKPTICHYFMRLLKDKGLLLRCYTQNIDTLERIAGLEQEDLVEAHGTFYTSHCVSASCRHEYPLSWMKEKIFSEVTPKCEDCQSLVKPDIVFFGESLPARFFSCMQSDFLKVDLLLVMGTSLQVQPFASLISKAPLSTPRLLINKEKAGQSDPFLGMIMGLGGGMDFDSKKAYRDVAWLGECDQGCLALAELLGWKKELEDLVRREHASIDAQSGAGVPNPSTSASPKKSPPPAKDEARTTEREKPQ
Kind of series: Inhibition of human His6-tagged SIRT2 using H2N-HK-(Nepsilon-acetyl-lysine)-LM-COOH as substrate after 10 mins by HPLC analysis.

Series [4] deals with T3, NAD-dependent protein deacetylase sirtuin-3, mitochondrial (Homo sapiens, UniProt Q9NTG7).
T3 sequence (Q9NTG7 whole entry): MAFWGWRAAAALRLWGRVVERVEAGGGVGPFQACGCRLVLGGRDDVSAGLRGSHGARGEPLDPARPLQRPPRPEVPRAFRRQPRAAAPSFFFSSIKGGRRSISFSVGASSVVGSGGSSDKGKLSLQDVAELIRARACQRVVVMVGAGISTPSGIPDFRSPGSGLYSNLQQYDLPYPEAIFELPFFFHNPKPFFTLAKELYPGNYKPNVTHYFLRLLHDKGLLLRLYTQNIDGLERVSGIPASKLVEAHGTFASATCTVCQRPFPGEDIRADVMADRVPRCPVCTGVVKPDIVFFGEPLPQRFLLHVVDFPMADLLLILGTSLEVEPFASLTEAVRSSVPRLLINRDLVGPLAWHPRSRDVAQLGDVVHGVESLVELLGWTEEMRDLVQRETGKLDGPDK
In words: Inhibition of human His6-tagged SIRT3 using H2N-HK-(Nepsilon-acetyl-lysine)-LM-COOH as substrate after 8 mins by HPLC analysis.

Series [5] is described as follows: Stability of the compound assessed as Streptomyces griseus pronase-mediated degradation by measuring compound remaining at 160 uM after 60 mins by HPLC analysis. The class given is ADME. The settings on record: read-out: Stability. Put shortly:
(§1)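 Compound incubated with pronase (broad-specificity protease mixture), percent compound remaining followed over time up to 60 min; a control peptide incubated under the same condition.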

The target of series [6] is NAD-dependent protein deacylase sirtuin-5, mitochondrial (Homo sapiens, UniProt Q9NXA8). Kind of series: Inhibition of human SIRT5 using CH3CONH-AR-(Nepsilon-succinyl-lysine)-ST-CONH2 as substrate after 5 mins by HPLC analysis.
NAD-dependent protein deacylase sirtuin-5, mitochondrial, sequence (Q9NXA8 whole entry): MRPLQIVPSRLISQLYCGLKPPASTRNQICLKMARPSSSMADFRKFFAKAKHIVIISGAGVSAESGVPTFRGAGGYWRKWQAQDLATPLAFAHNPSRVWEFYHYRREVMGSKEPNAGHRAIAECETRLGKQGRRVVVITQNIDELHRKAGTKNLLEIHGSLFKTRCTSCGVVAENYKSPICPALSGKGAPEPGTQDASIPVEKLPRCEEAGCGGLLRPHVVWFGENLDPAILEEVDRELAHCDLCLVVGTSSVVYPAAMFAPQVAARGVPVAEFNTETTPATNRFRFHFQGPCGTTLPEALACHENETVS
Series [7] concerns the target NAD-dependent protein deacylase sirtuin-6 (Homo sapiens, UniProt Q8N6T7). In words: Inhibition of human SIRT6 using H2N-EALPK-(Nepsilon-myristoyl-lysine)-TGGPQ-CONH2 as substrate after 12 mins by HPLC analysis.
A short description of series [8]: Stability of the compound assessed as Streptomyces griseus pronase-mediated degradation at 160 uM measured within 3 mins by HPLC analysis. To be noted: 0.05 h. The class given is ADME. An outline of the steps: as §1

NAD-dependent protein deacylase sirtuin-6, sequence (Q8N6T7 whole entry): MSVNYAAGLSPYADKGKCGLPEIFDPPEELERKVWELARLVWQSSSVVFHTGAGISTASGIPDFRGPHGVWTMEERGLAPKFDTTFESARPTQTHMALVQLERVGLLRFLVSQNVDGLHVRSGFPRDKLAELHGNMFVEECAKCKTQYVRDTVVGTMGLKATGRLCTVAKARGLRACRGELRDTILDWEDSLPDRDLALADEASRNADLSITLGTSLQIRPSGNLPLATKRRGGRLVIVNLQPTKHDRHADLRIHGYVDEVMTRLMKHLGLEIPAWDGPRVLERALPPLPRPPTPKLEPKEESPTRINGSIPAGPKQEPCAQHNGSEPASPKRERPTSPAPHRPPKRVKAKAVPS

In the case of `CC(=O)NCCCC[C@H](NC(=O)[C@H](CCCCNC(C)=S)NC(=O)[C@H](CCCCNC(C)=O)NC(C)=O)C(N)=O`, the “inhibition (INH)” value in series [1] is given as 6%.
By IC50 is commonly meant the concentration at which inhibition is half-maximal. Low readings indicate greater potency, high ones weaker potency. On to `CC(=O)NCCCC[C@H](NC(=O)[C@H](CCCCNC(N)=S)NC(=O)[C@H](CCCCNC(C)=O)NC(C)=O)C(N)=O`, for which the values for the IC50 in series [2], in series [3] and in series [4] were 49.9 µM, 30.4 µM and 5.4 µM, respectively.
Take `CNC(=S)NCCCC[C@H](NC(=O)[C@H](CCCCNC(C)=O)NC(C)=O)C(=O)N[C@@H](CCCCNC(C)=O)C(N)=O`: the IC50 in series [2] is 5.6 µM; in series [3], 1.65 µM; in series [4], 2.2 µM. In addition, the “inhibition (INH)” value in series [1] was determined as 50%. Besides, in series [5], the remaining at 1 h, 160 µM came to 88%.
The compound `CC(=O)NCCCC[C@H](NC(=O)[C@H](CCCCNC(=S)Nc1ccccc1)NC(=O)[C@H](CCCCNC(C)=O)NC(C)=O)C(N)=O` gave an IC50 in series [2] of 62.9 µM.
`CC(=O)NCCCC[C@H](NC(=O)[C@H](CCCCNC(=S)NCC(=O)O)NC(=O)[C@H](CCCCNC(C)=O)NC(C)=O)C(N)=O` showed an IC50 in series [6] of over 100 µM.
On to `CC(=O)NCCCC[C@H](NC(=O)[C@H](CCCCNC(=S)NCCC(=O)O)NC(=O)[C@H](CCCCNC(C)=O)NC(C)=O)C(N)=O`, for which the values for the IC50 in series [6] and in series [7] were 5 µM and 2.4 mM, respectively.
Take `CC(=O)NCCCC[C@H](NC(=O)[C@H](CCCCNC(=S)NCCCC(=O)O)NC(=O)[C@H](CCCCNC(C)=O)NC(C)=O)C(N)=O`: the IC50 in series [6] is over 100 µM.
With `CSCC[C@H](NC(=O)[C@H](CC(C)C)NC(=O)[C@H](CCCCNC(C)=O)NC(=O)[C@H](CCCCN)NC(=O)[C@@H](N)Cc1cnc[nH]1)C(=O)O` (H-HKK(Ac)LM-OH), the Stability entry in series [8] is reported as “Unstable”.
